Hits are enriched below; roughly 1.2% of the tested compounds scored in any of these assays.
proCasp7 act: counter-screen: procaspase-7 (human) activation; P55210; recombinant procaspase-7, Ac-DEVD-pNA absorbance 405 nm; D23A/D198A/D206A triple mutant, cannot self-cleave; scale: DMSO 0, 5 µM enzyme 100; activation, % at 8.5 µM; 0.093% of 330,000 active;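 active = percent activation above the screen-wide mean plus 3 SD, cut at about 25% in these data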
Target sequence (P55210 whole entry D23A/D198A/D206A): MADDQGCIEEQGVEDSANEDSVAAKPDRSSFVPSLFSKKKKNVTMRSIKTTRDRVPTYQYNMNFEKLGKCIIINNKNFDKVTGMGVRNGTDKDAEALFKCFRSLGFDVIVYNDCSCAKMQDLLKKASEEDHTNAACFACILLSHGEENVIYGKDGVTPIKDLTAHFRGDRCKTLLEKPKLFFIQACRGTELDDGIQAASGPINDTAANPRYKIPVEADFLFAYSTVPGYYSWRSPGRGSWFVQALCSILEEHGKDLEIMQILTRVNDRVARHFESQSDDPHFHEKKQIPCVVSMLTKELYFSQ
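System: Uncleavable procaspase-7 mutant enzyme; Amount: 2 µM procaspase-7 mutant as dispensed; Schedule: 1 h compound preincubation, 2 h substrate cleavage, 25 °C; Measured by: 405 nm absorbance of p-nitroaniline; Evaluation: percent activation from buffer-corrected 0–120 min absorbance change; Control set: low DMSO alone, high DMSO plus 5 µM PC-7.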
IDE cell inh: cellular human IDE inhibition; inhibition, % at 5.59 µM; P14735; HEK cells, FAbetaB cleavage, fluorescence polarization; 0.41% of 320,000 active;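 active = percent inhibition above the average of all tested compounds plus 3 SD, set per screening campaign, cut at about 16% in these data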;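 also: IDE supplied by intact live HEK cells; FP after avidin binding of uncleaved biotin substrate so inhibition keeps polarization high; 0% = DMSO wells and 100% = 60 µM reference IDE inhibitor Ii1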
TPT1 inhibitor: blocks Candida albicans tRNA 2'-phosphotransferase; recombinant caTPT1, FP RNA substrate dephosphorylation; inhibition, % at 5 µM; 0.81% of 300,000 active; AID 1962;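 active = inhibition above the mean of all tested compounds plus 3 SD, set per screening campaign, cut at about 24% in these data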;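 also: plate controls were DMSO alone for no effect and ferristatin control at 100 nM for full effect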
IDE cell activ: boosts human insulin-degrading enzyme activity in HEK cells. P14735. AID 493087. 0.073% of 340,000 active. activation, % at 5.96 µM. FAbeta-B cleavage, fluorescence polarization; 0% vehicle, 100% cell-free pure enzyme wells;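 active = activation above the mean of all tested compounds plus 3 SD, set per screening campaign, cut at about 17% in these data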
procasp3 activ: activates human procaspase-3. activation, % at 8.5 µM. P42574. 0.11% of 330,000 active. recombinant procaspase-3 D3A, Ac-DEVD-pNA absorbance 405 nm;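 active = activation above the mean of all tested compounds plus 3 SD, cut at about 21% in these data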;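 also: 0% = DMSO alone and 100% = DMSO wells spiked with extra 5 µM PC-3 D3A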
Target sequence (P42574 whole entry D9A/D28A/D175A): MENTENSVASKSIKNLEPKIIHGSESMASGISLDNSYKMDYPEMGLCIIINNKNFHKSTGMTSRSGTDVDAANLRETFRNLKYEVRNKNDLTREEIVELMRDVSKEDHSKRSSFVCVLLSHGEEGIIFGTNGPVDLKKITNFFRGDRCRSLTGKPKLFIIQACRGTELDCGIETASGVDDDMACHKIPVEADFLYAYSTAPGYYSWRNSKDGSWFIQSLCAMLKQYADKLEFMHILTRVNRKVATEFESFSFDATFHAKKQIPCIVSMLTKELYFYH
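Test system: Procaspase-3 D3A mutant, all three cleavage aspartates alanine | Dosing: Single dose, 8.5 µM nominal compound, 0.8% DMSO | Schedule: 1 h preincubation, 2 h reaction | Technique: 405 nm absorbance of p-nitroaniline, reads at 0 and 120 min | Repeats: One well per compound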
The depositor's hits bear a star; / = no result given.

SMILES	proCasp7 act	IDE cell inh	TPT1 inhibitor	IDE cell activ	procasp3 activ
S=C1NC(c2cccs2)=CC(c2ccc(Br)cc2)N1 (stereo not drawn)	-11.1	16.6*	2.9	-4.5	-11.6
CCC(C)OC(=O)C1=C(C)NC2=C(C(=O)C(C(=O)OC)C(C)C2)C1c1ccc(N(C)C)cc1 (stereo not drawn)	0.6	0.0	0.5	17.4*	-2.6
Fc1ccc2[nH]c3c(N4CCN(C5CCCCC5)CC4)ncnc3c2c1	7.7	19.7*	0.4	/	1.1
COc1ccc(NC(=O)CSc2nc3[nH]ncc3c(=O)n2-c2ccccc2OC)cc1OC	12.3	20.8*	1.6	-19.3	1.3
O=C(O)c1ccccc1Nc1ccc([N+](=O)[O-])c2nonc12	-6.2	-14.4	-24.4	21.6*	-1.6
Cc1c(C)c2ccc(OCC(=O)N[C@@H](Cc3ccccc3)C(=O)O)cc2oc1=O	9.7	-3.1	5.4	3.1	6.5
Cc1ccc(N2CC(C(=O)NCCC3=CCCCC3)CC2=O)cc1 (stereo not drawn)	-2.1	-1.5	3.8	3.5	-7.4
OCC1OCOC2C(CO)OCOC12 (stereo not drawn)	/	/	/	5.6	/
Cc1cc(=O)oc2cc(OC(=O)c3ccccc3)ccc12	-4.3	2.8	-2.0	4.4	-4.8
COC(=O)Cn1c(=NC(=O)c2sc3ccccc3c2Cl)sc2cc(S(N)(=O)=O)ccc21	2.3	20.3*	6.9	-3.3	-5.8
C1CCCCCC(=NNc2nn[nH]n2)CCCCC1	-3.5	0.7	0.5	33.8*	-3.5
C=CCn1c(O)c(C2=c3ccccc3=NC2=O)sc1=Nc1ccc(O)cc1	-16.4	-7.2	-1.8	19.4*	0.3
O=C1/C(=C/c2cccs2)COc2ccccc21	-5.8	3.2	-2.5	-0.6	7.5
C#CCOCCOCCOCCNc1nc(N2CCN(C(=O)CCCCCCCCCCNC(=O)[C@H](CCCCN)n3cc(C)nn3)CC2)nc(N2CCN(C(=O)CCCCCCCCCCNC(=O)[C@@H]([C@H](C)CC)n3cc(CCCCCN)nn3)CC2)n1	1.1	3.7	-2.8	39.2*	6.7
Cc1ccc(/C=C2\C(=N)N3N=C(CC(=O)N4CCOCC4)SC3=NC2=O)o1	1.7	-1.5	0.7	-4.5	-0.8
Cc1ccc(NC(=O)CSc2nc3ccccc3nc2N2CCCC2)cc1	-2.3	3.1	-1.3	3.6	39.6*
COc1cccc(CNc2ccc3c(c2)ncn3C(C)C)c1OC	-1.9	-9.8	2.7	20.0*	-9.7
COc1ccccc1CNS(=O)(=O)c1cc(C(=O)N(C)Cc2cccnc2)c(Cl)cc1Cl	/	/	/	6.7	/
O=C1/C(=C/C=C/c2ccccc2)Oc2c1ccc(O)c2CN1CCN(CCO)CC1	-9.4	5.4	7.9	-5.8	-4.1
O=C(O)c1ccccc1NC(=O)C1CCN(S(=O)(=O)c2cccc3nsnc23)CC1	-1.7	-22.2	1.7	32.3*	4.3
O=C1/C(=C/c2ccc(O)cc2)SC(=S)N1Cc1cccnc1	-7.0	21.5*	19.4	-19.1	-10.0
COc1ccccc1N(CC(=O)N1CCCC1)S(=O)(=O)c1cc([N+](=O)[O-])ccc1Cl	-7.2	-7.0	/	4.2	-5.0
COc1ccc2c(-c3ccccc3)cc(SCC(=O)NC(N)=O)nc2c1	2.2	4.6	-1.6	25.7*	1.0
COc1cc(OC)c(NC(=O)C2CCN(S(=O)(=O)c3ccc4c(c3)CC(C)N4C(C)=O)CC2)cc1Cl (stereo not drawn)	-3.7	-3.3	-2.8	6.2	0.5
O=C1C=C(c2ccccc2)C[C@@H](c2ccc3c(c2)OCO3)C1	6.6	-2.2	/	3.1	1.2
SMILES	proCasp7 act	IDE cell inh	TPT1 inhibitor	IDE cell activ	procasp3 activ
Cc1ccc(S(=O)(=O)N2CCC[C@H]2C(=O)NC2CCCCC2)cc1	/	/	/	-4.5	/
COc1ccccc1OCCCC(=O)Nc1nnc(C2CCCO2)s1 (stereo not drawn)	-0.4	1.2	0.3	13.9	2.9
O=C(c1ccccc1F)N(Cc1nc2ccccc2c(=O)[nH]1)C1CCCC1	-0.5	0.3	3.8	-1.8	-5.0
COC(=O)C(C(=O)OC)c1ccccc1[N+](=O)[O-]	3.9	3.9	-6.8	-0.5	8.0
O=C(NC12CC3CC(CC(C3)C1)C2)c1ccccc1	12.4	1.2	2.9	0.8	-1.0
O=C1OC(c2ccc(F)cc2)=C/C1=C\c1ccc([N+](=O)[O-])o1	-14.6	5.7	44.5*	/	-14.0
C#CCOCCOCCOCCNc1nc(N2CCN(C(=O)CCCCCCCCCCNC(=O)[C@H]([C@@H](C)CC)n3cc(CCCCCN)nn3)CC2)nc(N2CCN(C(=O)CCCCCCCCCCNC(=O)[C@@H]([C@H](C)O)n3cc(C)nn3)CC2)n1	-5.4	-10.6	-6.5	39.0*	-2.7
O=C1C=C(c2ccc(-c3ccccc3)cc2)C[C@@H](c2ccc3c(c2)OCO3)C1	8.6	0.6	/	42.7*	4.4
O=C1C=C(c2cccc3c2sc2ccccc23)C[C@@H](c2ccc(Cl)cc2)C1	-10.0	6.1	/	22.7*	9.8
CNC(=S)N(Cc1cccs1)Cc1cc2cc(OC)ccc2[nH]c1=O	5.5	5.7	-0.9	34.0*	-4.0
Cc1cc(C)c2c(c1)/C(=c1/sc3n(c1=O)CN(c1ccccc1)CN=3)C(=O)N2	5.0	1.4	0.4	7.5	3.4
CCOC(=O)C1(CCOc2ccccc2)CCN(Cc2cccc3nonc23)CC1	-7.3	0.8	2.3	0.2	-4.6
CCCCn1c(NC(=O)c2ccc(F)cc2)c(C#N)c2nc3ccccc3nc21	-4.7	1.5	80.5*	/	3.4
CCCCCc1nnc(NC(=O)C2CCCO2)s1 (stereo not drawn)	-5.8	1.3	0.2	35.7*	3.4
N#Cc1cc(Cl)c(N2CCOCC2)cc1C#N	3.8	5.3	-4.7	1.6	-0.8
CCOc1ccc(NC(=O)CCC(=O)NNC(=O)c2ccc(Br)o2)cc1	16.3	1.7	-1.7	4.3	4.9
CN(C)c1ccc(/C=N/NC(=S)NCc2ccccc2)cc1	32.0*	6.9	-0.8	0.6	89.8*
CC(=O)c1cccc(CN2CCC(CO)(CCOc3ccccc3)CC2)c1	2.1	5.2	-3.9	0.9	-6.4
CC(=O)Nc1ccc(NC(=O)CSc2ncnc3sc(C)c(C)c23)cc1	1.4	-0.8	0.1	-0.1	2.6
O=C(NCc1ccco1)C1CCCN1C(=O)Nc1ccccc1Cl (stereo not drawn)	-2.4	-2.7	-1.9	2.6	-5.4
O=C(CN1C(=O)COc2ccc(S(=O)(=O)N3CCCC3)cc21)NCc1ccccn1	8.9	1.3	-2.3	19.0*	0.7
CCN1CCN(C2=CC3=CC(=C(C#N)C#N)CCC3CC2)CC1 (stereo not drawn)	/	/	/	34.6*	/
Cc1ccc(N2CC(C(=O)N3CCC(C(=O)Nc4cccc(Br)c4)CC3)CC2=O)cc1 (stereo not drawn)	-3.0	3.8	-1.5	-3.8	12.8
O=C(c1cccc(N2C(=O)c3ccccc3C2=O)c1)N1CCCCCC1	-1.4	6.8	-0.4	-3.3	3.5
CCC(C(=O)NCCc1ccccc1OC)n1nc(C)c2c(C)n(-c3ccccc3)nc2c1=O (stereo not drawn)	-6.8	-4.3	-1.7	7.3	-0.5

Screening results (PubChem BioAssay)
